{"source": "ChEMBL document CHEMBL1125641", "about": "“Syntheses and in vitro evaluation of water-soluble \"cationic metalloporphyrin-ellipticine\" molecules having a high affinity for DNA” (J Med Chem, 1991)", "key": {"Nucleic Acid [1]": {"tested_on": "Nucleic Acid", "test": "DNA affinity constant to poly[d(A-T)]", "type": "nucleic-acid assay", "details": "Bos taurus", "method_in_brief": "(§1)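 Ethidium bromide displacement at 25 °C in 0.01 M cacodylate pH 7.0 with 10 mM NaCl, using 1.26 μM EB and 1 μM polynucleotide (poly[d(A-T)] or poly[d(G-C)]). Bound-EB fluorescence was read across varying drug concentrations. The concentration displacing 50% of EB came from nonlinear-regression fitting, and Kapp was derived from it by the Baguley method.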"}, "Nucleic Acid [2]": {"tested_on": "Nucleic Acid", "test": "DNA affinity constant to poly[d(G-C)]", "type": "nucleic-acid assay", "details": "Bos taurus", "method_in_brief": "as §1"}, "L1210 [3]": {"tested_on": "L1210", "test": "Concentration required to reduce 50% growth of L1210 cells in 48 hr", "type": "functional, cell-based, Mus musculus", "method_in_brief": "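Murine leukemia L1210 cells grown in vitro with the derivatives, which were dissolved in water. Growth was scored after 48 h against untreated controls. IC50 is the concentration that cuts cell multiplication by 50%. Values are the mean of two or three determinations, or four independent experiments where a standard deviation is given.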"}, "L1210 [4]": {"tested_on": "L1210", "test": "Concentration required to reduce 50% growth of L1210 cells in 48h; b=No inhibition at 7.5 uM", "type": "functional, cell-based, Mus musculus", "method_in_brief": "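Murine leukaemia L1210 cells grown in vitro, with the metalloporphyrin derivatives dissolved in water. Growth was measured after 48 h against untreated controls. IC50 is the concentration that cuts the rate of cell multiplication by 50%. Values are the mean of two or three determinations, or of four independent experiments where a deviation is given.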"}, "[5]": {"details": "tested as the Zn salt or complex"}}, "note": "pIC50: −log10 of the molar value."}
{"molecule": "COc1ccc2[nH]c3c(C)c4cc[n+](CCCCC(=O)O)cc4c(C)c3c2c1", "values": [{"measurement": "K app", "setting": "Nucleic Acid [1]", "result": "2.5e+06", "unit": "M⁻¹"}, {"measurement": "K app", "setting": "Nucleic Acid [2]", "result": "4.9e+06", "unit": "M⁻¹"}, {"measurement": "pIC50", "setting": "L1210 [3]; Mus musculus, L1210, 48 h", "result": "< 4.64"}]}
{"molecule": "CC(=O)[O-].CC(=O)[O-].CC(=O)[O-].CC(=O)[O-].COc1ccc2[nH]c3c(C)c4cc[n+](CCCCC(=O)Nc5ccc(-c6c7nc(c(-c8cc[n+](C)cc8)c8ccc([nH]8)c(-c8cc[n+](C)cc8)c8nc(c(-c9cc[n+](C)cc9)c9ccc6[nH]9)C=C8)C=C7)cc5)cc4c(C)c3c2c1.[Zn]", "values": [{"measurement": "K app", "setting": "Nucleic Acid [1]; [5]", "result": "2e+09", "unit": "M⁻¹"}, {"measurement": "K app", "setting": "Nucleic Acid [2]; [5]", "result": "1.9e+08", "unit": "M⁻¹"}, {"measurement": "IC50", "setting": "L1210 [4]", "result": "No growth inhibition"}]}
{"molecule": "BLEOMYCIN", "values": [{"measurement": "pIC50", "setting": "L1210 [3]; l1210", "result": 5.77}]}
